Assay results from PMC6427685 (Journal of Enzyme Inhibition and Medicinal Chemistry, 2019).
Like-named read-outs stand apart in the source and are kept apart here.

What was measured:
[1] = target: Recombinant M. tuberculosis MbtI (Mycobacterium tuberculosis, UniProt P9WFX1); assay: biochemical; conditions: for remaining activity at 100 µM: pH 7.5, read-out: Residual activity at 100 µM (%)
Cell viability assay = assay type: cell-based; conditions: human, MRC5 human fibroblast lung cells
How it was run: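 MRC5 human lung fibroblasts were kept at 37 °C in humidified 5% CO2 and seeded in 96-well plates. The next day, vehicle or test compound was added at 200 to 0.01 µM.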

Sequence of Recombinant M. tuberculosis MbtI (P9WFX1 whole entry): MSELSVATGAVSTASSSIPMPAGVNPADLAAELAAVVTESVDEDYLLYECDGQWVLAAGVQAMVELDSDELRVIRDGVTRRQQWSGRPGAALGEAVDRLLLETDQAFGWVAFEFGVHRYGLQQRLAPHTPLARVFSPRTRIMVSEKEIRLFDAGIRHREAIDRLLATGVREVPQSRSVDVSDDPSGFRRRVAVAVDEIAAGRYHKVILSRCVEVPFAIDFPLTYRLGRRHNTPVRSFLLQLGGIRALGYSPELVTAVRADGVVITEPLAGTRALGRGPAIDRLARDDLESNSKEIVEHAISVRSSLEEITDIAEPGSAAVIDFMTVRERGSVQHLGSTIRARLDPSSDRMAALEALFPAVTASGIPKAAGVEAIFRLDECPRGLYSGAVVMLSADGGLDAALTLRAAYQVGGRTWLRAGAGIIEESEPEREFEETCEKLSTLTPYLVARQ

Row | Compound | IC50 [1] [µM] | remaining activity at 100 µM [1] [%] | Residual activity at 100 µM (%) ([1]; compound at 100 µM, 50 µM chorismic acid, 37 °C, pH 7.5) | IC50 ([1]; read-out: MbtI IC50) [µM] | IC50 at 96 h (Cell viability assay) [µM]
1 | O=C(O)c1ccc(-c2ccc(C(F)(F)F)cc2F)o1 [1b] | 27.6 ± 7.3 | 6.1 ± 1.1 | – | – | –
2 | O=C(O)c1ccc(-c2ccc(C(F)(F)F)cc2Br)o1 [1c] | – | 38 ± 3.7 | – | – | –
3 | O=C(O)c1ccc(-c2ccc(C(F)(F)F)cc2O)o1 [1d] | 35.9 ± 10.3 | 16.8 ± 2.7 | – | – | –
4 | Cc1cc(C(F)(F)F)ccc1-c1ccc(C(=O)O)o1 [1e] | 31.5 ± 9.6 | 19.3 ± 2.2 | – | – | –
5 | Nc1cc(C(F)(F)F)ccc1-c1ccc(C(=O)O)o1 [1f] | 34.6 ± 10.9 | 13.1 ± 2.4 | – | – | –
6 | N#Cc1cc(C(F)(F)F)ccc1-c1ccc(C(=O)O)o1 [1g, 5-(2-cyano-4-(trifluoromethyl)phenyl)furan-2-carboxylic acid] | 18.5 ± 3.2 | 5.7 ± 1.5 | – | – | –
7 | O=C(O)c1ccc(-c2ccc([N+](=O)[O-])cc2Br)o1 [1j] | – | 32.1 ± 2.4 | – | – | –
8 | O=C(O)c1ccc(-c2ccc([N+](=O)[O-])cc2F)o1 [1k] | – | 26.4 ± 4.8 | – | – | –
9 | O=C(O)c1ccc(-c2ccc([N+](=O)[O-])cc2O)o1 [1l] | 29.8 ± 4.2 | 13.9 ± 4 | – | – | –
10 | Cc1cc([N+](=O)[O-])ccc1-c1ccc(C(=O)O)o1 [1m] | 28.5 ± 1.5 | 13.2 ± 5.8 | – | – | –
11 | Nc1cc([N+](=O)[O-])ccc1-c1ccc(C(=O)O)o1 [1n] | 24.2 ± 5.4 | 13.5 ± 3.8 | – | – | –
12 | N#Cc1cc([N+](=O)[O-])ccc1-c1ccc(C(=O)O)o1 [1o, 5-(2-cyano-4-nitro-phenyl)furan-2-carboxylate] | – | – | 5.0 ± 1.9 | 24.4 ± 5.9 | –
13 | O=C(O)c1ccc(-c2ccc([N+](=O)[O-])cc2C(F)(F)F)o1 [1p] | – | 25.1 ± 3.7 | – | – | > 100
